Assay results reported in ChEMBL document CHEMBL4190405, “Scaffold-Hopping Approach To Discover Potent, Selective, and Efficacious Inhibitors of NF-κB Inducing Kinase” (J Med Chem, 2018).
Converted amounts (≈) assume the structure as drawn.

Columns and labels:
[1] = Lipophilicity, log D of the compound at pH 7.4 by LC-MS based shake flask method; type: physicochemical; conditions: buffer
Summary of the method: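 LogD at pH 7.4 measured by a high-throughput microscale shake-flask method with LC-MS/MS quantitation.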

[2] = Kinetic solubility of the compound; type: physicochemical; conditions: read-out: Kinetic_solubility
[3] = Apparent permeability from apical to basolateral side in MDCK cells; type: ADME, cell-based, Canis lupus familiaris; conditions: dog
[4] = Apparent permeability from basolateral to apical side in MDCK cells; type: ADME, cell-based, Canis lupus familiaris; conditions: dog
[5] = Volume of distribution in Sprague-Dawley rat; type: ADME, organism-based; conditions: in vivo
[6] = Oral bioavailability in Sprague-Dawley rat at 5 mg/kg via gavage administered as single dose; type: ADME, organism-based; conditions: in vivo
[7] = Volume of distribution in CD-1 mouse; type: ADME, organism-based; conditions: in vivo
[8] = Oral bioavailability in CD-1 mouse at 5 mg/kg via gavage administered as single dose; type: ADME, organism-based; conditions: in vivo
[9] = Volume of distribution in Beagle dog; type: ADME, organism-based, Canis lupus familiaris; conditions: in vivo
[10] = Oral bioavailability in Beagle dog at 5 mg/kg via gavage administered as single dose; type: ADME, organism-based, Canis lupus familiaris; conditions: in vivo
[11] = Volume of distribution in cynomolgus monkey; type: ADME, organism-based, Macaca fascicularis; conditions: in vivo
[12] = Oral bioavailability in cynomolgus monkey at 5 mg/kg via gavage administered as single dose; type: ADME, organism-based, Macaca fascicularis; conditions: in vivo

| logD [1] | SMILES | other results |
| --- | --- | --- |
| 0.61 | CN1CC[C@@](O)(C#Cc2ccnc(-n3ccc(C(N)=O)n3)c2)C1=O |  |
| 2 | CN1CC[C@@](O)(C#Cc2ccnc(-n3nc(C(N)=O)cc3N)c2)C1=O |  |
| 1.6 | CN1CC[C@@](O)(C#Cc2cccc(-n3nc(C(N)=O)c4cccnc43)c2)C1=O |  |
| 1.6 | CN1CC[C@@](O)(C#Cc2cccc(-c3ccnc(C(N)=O)n3)c2)C1=O |  |
| 1.9 | CN1CC[C@@](O)(C#Cc2ccnc(-n3nc(C(N)=O)c4ccccc43)c2)C1=O |  |
| 2 | CN1CC[C@@](O)(C#Cc2ccnc(-n3nc(C(N)=O)cc3C3CC3)c2)C1=O |  |
| 1.9 | CN1CC[C@@](O)(C#Cc2ccnc(-n3nc(C(N)=O)c4c3CCCC4)c2)C1=O |  |
| 1 | CN1CC[C@@](O)(C#Cc2cccc(-c3cncc(C(N)=O)n3)c2)C1=O |  |

Further lines, the compound ahead of its results:

| SMILES | logD [1] | other results |
| --- | --- | --- |
| COc1cnc2c(c1)c(C(N)=O)nn2-c1cccc(C#C[C@]2(O)CCN(C)C2=O)c1 | 1.9 |  |
| CN1CC[C@@](O)(C#Cc2cccc(-c3nc(C(N)=O)c4ccccn34)c2)C1=O | 1.3 |  |
| COc1ccc2c(-c3cccc(C#C[C@]4(O)CCN(C)C4=O)c3)nc(C(N)=O)n2c1 | 2.4 |  |
| CN1CC[C@@](O)(C#Cc2cccc(-n3cc(C(N)=O)c4cccnc43)c2)C1=O | 2.4 |  |
| CN1CC[C@@](O)(C#Cc2cccc(-n3nc(C(N)=O)c4cc(F)ccc43)c2)C1=O | 2.6 |  |
| CCOc1ccn2c(-c3cccc(C#C[C@]4(O)CCN(C)C4=O)c3)nc(C(N)=O)c2c1 | 1.9 |  |
| CN1CC[C@@](O)(C#Cc2cccc(-c3cccc(C(N)=O)n3)c2)C1=O | 1.6 |  |
| COc1cc(C(N)=O)nc(-c2cccc(C#C[C@]3(O)CCN(C)C3=O)c2)c1 | 1.9 | solubility kinetic [2]: 139 µM (≈ 50.8 µg/mL); Papp A→B [3]: 7.3 ×10⁻⁶ cm/s; Papp B→A [4]: 10.2 ×10⁻⁶ cm/s; Vd [5]: 1.35 L/kg; bioavailability [6]: 97%; Vd [7]: 1.58 L/kg; bioavailability [8]: 54%; Vd [9]: 0.778 L/kg; bioavailability [10]: 56%; Vd [11]: 1.39 L/kg; bioavailability [12]: > 100% |
| CN1CC[C@@](O)(C#Cc2cccc(-n3nc(C(N)=O)c4ccccc43)c2)C1=O | 2.1 |  |
| CN1CC[C@@](O)(C#Cc2cccc(-c3cccc(C(N)=O)c3)c2)C1=O | 1.6 |  |
| COc1cc(C(N)=O)nc(-c2cccc(C#C[C@]3(O)CCN(C)C3=O)c2)n1 | 1.8 |  |
| CN1CC[C@@](O)(C#Cc2cccc(-c3cc4ccccc4c(C(N)=O)n3)c2)C1=O | 2.5 |  |
| CN1CC[C@@](O)(C#Cc2cccc(-c3ccc(N)c(C(N)=O)n3)c2)C1=O | 1.7 |  |
| CN1CC[C@@](O)(C#Cc2cccc(-c3nc(C(N)=O)n4ccccc34)c2)C1=O | 2.2 |  |
